Experimental findings from article PMC7255057 (Journal of medicinal chemistry, 2019) are described below.

Data set [1] can be described thus: Dynamic light scattering of aggregates/micelles. The data set is classed as physicochemical. To be noted: for aggregate size range (DLS intensity profile): 500 μM, 2.5% DMSO; for aggregates detectable by DLS in presence of HSA: with HSA.
The target of data set [2] is T1, EPAC1CBD (cAMP-binding domain of hEPAC1, residues 149–318) (Homo sapiens, UniProt O95398).
T1 sequence (O95398 149-318 isoform O95398-3): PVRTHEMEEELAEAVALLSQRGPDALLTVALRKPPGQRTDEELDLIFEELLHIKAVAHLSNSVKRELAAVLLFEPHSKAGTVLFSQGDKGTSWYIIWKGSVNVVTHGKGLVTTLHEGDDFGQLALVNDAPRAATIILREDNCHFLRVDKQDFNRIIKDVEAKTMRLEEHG
As to the kind of experiment: NH-HSQC chemical shift titration of EPAC1CBD. Put shortly:
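100 μM human EPAC1 CBD (residues 149–318) in Tris NMR buffer was titrated with test compound, with or without HSA, and read by 1H-15N HSQC. DMSO was 0.5% per 100 μM compound. Compounded chemical-shift changes from 35 residues were least-squares fitted at 1:1, with ΔCCSmax free or fixed, to give Kd or apparent Kd. Peak intensities were normalised to the compound-free sample and averaged (I/I0).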

For data set [3], the target named is T2, human serum albumin (HSA) (Homo sapiens, UniProt P02768). As to the kind of experiment: ANS fluorescence binding and competition on HSA. To be noted: for displacement of ANS from HSA: 2.5 μM HSA with 5 or 100 μM ANS. Put shortly: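 Fluorescence competition with 2.5 μM HSA and 5 or 100 μM ANS. The test compound was titrated over a concentration range. Excitation was 360 nm, with emission read at 460 and 480 nm to detect blue shifts. Signals were normalised between ANS alone (minimum) and HSA:ANS (maximum). ANS stoichiometry and affinity on HSA were set beforehand by a Sudlow-type titration.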
T2 sequence (P02768 25-609): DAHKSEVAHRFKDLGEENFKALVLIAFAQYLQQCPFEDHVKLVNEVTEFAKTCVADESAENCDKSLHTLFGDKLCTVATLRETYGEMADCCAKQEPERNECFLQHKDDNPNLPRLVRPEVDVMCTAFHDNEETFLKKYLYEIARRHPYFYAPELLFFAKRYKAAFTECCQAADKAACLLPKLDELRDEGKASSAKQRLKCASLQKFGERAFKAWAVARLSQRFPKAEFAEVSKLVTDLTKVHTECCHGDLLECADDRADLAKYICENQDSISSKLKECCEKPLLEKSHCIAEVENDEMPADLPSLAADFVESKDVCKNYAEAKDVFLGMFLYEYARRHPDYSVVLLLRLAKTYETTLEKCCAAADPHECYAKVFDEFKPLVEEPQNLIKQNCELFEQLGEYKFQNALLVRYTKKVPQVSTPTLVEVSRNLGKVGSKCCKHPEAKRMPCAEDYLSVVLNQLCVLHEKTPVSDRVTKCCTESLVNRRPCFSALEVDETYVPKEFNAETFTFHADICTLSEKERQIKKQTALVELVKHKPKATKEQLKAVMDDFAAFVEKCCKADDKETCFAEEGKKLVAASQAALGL

Data set [4] can be described thus: SPR on nonfunctionalized gold nanoparticle sensor. The class given is physicochemical. The settings on record: for SPR signal relative to DMSO control: 50 μM and 250 μM, 1.25% DMSO.
The target in data set [5] is T3, EPAC1CBD (Homo sapiens, UniProt O95398).
T3 sequence (O95398 149-318 isoform O95398-3): T1 sequence (O95398 149-318 isoform O95398-3)
As to the kind of experiment: Nonspecific interaction with EPAC1CBD by global NH-HSQC intensity losses. The class given is binding. The settings on record: for type of aggregation-based inhibitor: NMR intensity losses and DLS.

Data set [6] has as its target T3, EPAC1CBD. Nature of the data set: DLS volume profile of EPAC1CBD in presence of ESIs. The data set is classed as binding.
Data set [7] deals with T2, human serum albumin (HSA). As to the kind of experiment: 13C-oleic acid displacement assay on HSA. The settings on record: 250 μM HSA, 1.5 mM OA. The class given is binding. In a few lines: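 Recombinant globulin- and fatty-acid-free HSA at 250 μM in 20 mM NaPO4 pH 7.6, 50 mM NaCl in 99.9% D2O, held 37 °C 30 min. 13C-oleic acid (100 mM stock in DMSO-d6, warmed 50 °C 10 min) added to 1.5 mM final, then 37 °C 2 h. {13C–1H}-HSQC recorded with and without test compound at 298 K; site peaks A–H losing intensity mark displacement.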

A short description of data set [8]: Transmission electron microscopy of aggregates. The data set is classed as physicochemical. To be noted: 200 μM. In a few lines:
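Aggregate samples were applied to 400-mesh copper grids freshly coated with continuous amorphous carbon and glow-discharged at 5 mA for 15 s beforehand. Grids were imaged by transmission electron microscopy on a side-mounted cooled 4-megapixel CCD camera.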

The target in data set [9] is human serum albumin (HSA) Sudlow sites (Homo sapiens, UniProt P02768). Nature of the data set: Fluorescence competition with dansylated amino acids. The data set is classed as binding. In a few lines: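 Dansylated arginine (Sudlow site 1, 1:1) or dansylated phenylalanine (sites 1 and 2) fluorescence with recombinant fatty-acid-free HSA on a plate reader. Excitation was 370 for both probes, with emission at 460 (DanR) or 480 nm (DanF). Probe affinity and stoichiometry came from direct titration. Competitions used 2.5 μM HSA with 100 μM probe and were least-squares fitted assuming no extra sites.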
Sequence of human serum albumin (HSA) Sudlow sites (P02768 25-609): as above

For the molecule `CC(C)(C)c1cc(C(=O)/C(C#N)=N/Nc2cccc(Cl)c2)no1` [ESI-09], in data set [1], the “aggregate size range (DLS intensity profile)” value is reported as 90–600 nm and the “aggregates detectable by DLS in presence of HSA” value is recorded as “no detectable aggregates in the presence of HSA”. In addition, the “EPAC1CBD chemical shift changes with HSA relative to those without HSA” value in data set [2] (100 μM ESI-09) was less than 20%. In addition, the “reduction of average chemical shift changes with HSA vs without HSA” value in [2] (ESI-09 concentration yielding similar intensity losses) is listed as ~ 30%. Also, the “displacement of ANS from HSA” value in data set [3] was “can fully displace even large excesses of ANS at low micromolar concentrations”. Moreover, in data set [4], the “SPR signal relative to DMSO control” value is reported as “significant difference for ESI-09 when injected at a concentration that is above its CAC”. Also, the “SPR signal with HSA relative to HSA and DMSO control” value in [4] (250 μM ESI-09 with 25 μM HSA) is “no significant SPR signal increase”. Further, the “SPR signal with HSA relative to HSA and DMSO reference” value in [4] (500 μM ESI-09 with 25 μM HSA) is listed as “SPR signal significantly increases”. Moreover, on EPAC1CBD [5], the “EPAC1CBD NH-HSQC signal/intensity loss” value is “substantial signal losses for EPAC1CBD peaks” and the “type of aggregation-based inhibitor” value is recorded as “type B”. The “ESI-09 concentration giving similar signal loss in presence of HSA” value at EPAC1CBD [5] (compared with 100 μM ESI-09 without HSA) was “around 400 μM”. Further, the “increase of EPAC1CBD HSQC intensities in presence of HSA” value at EPAC1CBD [5] (most ESI-09 concentrations) is recorded as 30–40%. Further, the “increase of EPAC1CBD size profile (DLS)” value on EPAC1CBD [6] (ESI concentration above CAC) is reported as “up to 5 nm”. The “displacement of 13C-oleic acid from HSA” value in [7] is listed as “displace OA at multiple sites”. The “aggregate morphology (TEM)” value in data set [8] was “spherical micellar morphology”.

Consider `C[C@@H]1CCc2c(cc(Br)c(F)c2Br)N1C=O` [CE3F4R], for which, in [1], the “aggregate size range (DLS intensity profile)” value is recorded as 90–600 nm and the “aggregates detectable by DLS in presence of HSA” value is listed as “no detectable aggregates in the presence of HSA”. Besides, the “coaggregate size with TX (DLS)” value in [1] (TX:CE3F4R 1:2 (0.0075% TX, 200 μM CE3F4R)) is listed as “around 70 nm”. Also, the “increase of apparent Kd for EPAC1CBD binding caused by HSA” value in data set [2] (CE3F4R titration with vs without HSA) is on record as 5–10 fold. Further, the “concentration at which dissociation from EPAC1CBD starts” value in data set [2] (presence of HSA) is no less than 750 µM. In addition, in [9] (concentrations below CAC), the “displacement of dansylated amino acids from HSA” value is reported as “ineffective at displacing either of the dansylated amino acids from HSA”. Moreover, the “displacement of ANS from HSA” value in data set [3] was “unable to displace ANS”. The “SPR signal relative to DMSO control” value in data set [4] is “no significant change in SPR signal”. In addition, at EPAC1CBD [5], the “EPAC1CBD NH-HSQC signal/intensity loss” value is listed as “no more than that caused by DMSO” and the “type of aggregation-based inhibitor” value is “Type A”. Moreover, the “change of EPAC1CBD DLS volume profile” value on EPAC1CBD [6] (below or above CAC) is “does not result in any major change in the volume profile of EPAC1CBD”. Also, the “displacement of 13C-oleic acid from HSA” value in data set [7] was “displace OA at multiple sites”. Further, in data set [8], the “aggregate morphology (TEM)” value is “more amorphous morphology”.

Turning to Triton X-100 [TX], the “average aggregate/micelle diameter (DLS)” value in data set [1] (compound in isolation) is given as “about 10 nm”. Further, the “EPAC1CBD NH-HSQC signal/intensity loss” value at EPAC1CBD [5] was “no significant chemical shift changes or intensity losses”.

For `CN(C)c1cccc2c(S(=O)(=O)N[C@@H](CCCN=C(N)N)C(=O)O)cccc12` [DanR, dansyl-arginine], the Kd in data set [9] (read-out: Kd for HSA Sudlow's Site I, fluorescence titration) is roughly 25 µM.

For `O=S(=O)(O)c1cccc2cccc(Nc3ccccc3)c12` [ANS, 8-anilinonaphthalene-1-sulfonic acid], the “ANS binding stoichiometry and affinity for HSA” value in data set [3] (Scatchard plot) is recorded as “binds up to four sites on HSA with low micromolar affinity”.

As a reminder, the Kd is a measure of binding affinity in units of concentration.
